Sampled rows, rich in hits. Any-hit rate of the full collection: about 1.2%.
Rtt109 HAT inh = blocks Candida albicans Rtt109/Vps75 acetyltransferase activity. Q5AAJ8. 0.16% of 330,000 active. purified Rtt109/Vps75, ThioGlo CoA-SH fluorescence, 4 h. inhibition, % at 34.9 µM;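 active = inhibition of at least 50% in every replicate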
Target sequence (Q5AAJ8 whole entry, looked up): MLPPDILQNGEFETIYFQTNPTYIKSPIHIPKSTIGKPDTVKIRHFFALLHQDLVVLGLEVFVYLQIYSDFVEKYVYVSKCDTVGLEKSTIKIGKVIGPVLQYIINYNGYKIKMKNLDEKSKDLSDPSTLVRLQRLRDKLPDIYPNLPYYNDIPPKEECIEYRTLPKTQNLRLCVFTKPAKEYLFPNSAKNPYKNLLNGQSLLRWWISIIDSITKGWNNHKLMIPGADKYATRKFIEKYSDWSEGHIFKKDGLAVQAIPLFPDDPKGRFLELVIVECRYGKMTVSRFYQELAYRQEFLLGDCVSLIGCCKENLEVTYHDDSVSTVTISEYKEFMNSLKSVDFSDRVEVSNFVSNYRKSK
HNF4A DNA FP = change in binding of human HNF4 alpha to DNA. HNF4a-FITC DNA binding, fluorescence polarization, 1 h. 0.3% of 360,000 active. activity change, % at 10 µM. P41235; in the data active = activity change above about 30%, passing the limit was not always enough
CSN inh = blocks human CSN-mediated cullin deneddylation; Q92905; Purified CSN, SCF-Nedd8-OG deneddylation, fluorescence polarization; inhibition, % at 12.5 µM; 0.38% of 360,000 active; AID 651999;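 active = pattern-corrected inhibition above about 35%, with an unprinted fluorescence ratio check between 0.5 and 1.5, limit read from the data, passing the limit was not always enough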
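Material: human Csn5 produced in HEK293T cells; Input: enzyme 0.24 nM; Reagent: SCFSkp2-Nedd8OG substrate at 10 nM final; Dosing: 12.5 µM compound; Incubation: 90 min reaction at room temperature; Detection: fluorescence polarization of the substrate; Evaluation: % inhibition of substrate cleavage by Csn5; Control set: substrate-only high control, full reaction low control.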
TPT1 inh = C. albicans TPT1 enzyme inhibition. recombinant caTPT1, FP RNA substrate dephosphorylation. inhibition, % at 5 µM. 0.81% of 300,000 active. AID 1962;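 active = inhibition above the mean of all tested compounds plus 3 SD, set per screening campaign, cut at about 24% in these data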
caTPT1 confirm = TPT1 (C. albicans) inhibition, confirmation. shares compounds with TPT1 inh. recombinant caTPT1, fluorescence polarization, RNase T1 coupled. inhibition, % at 5 µM. 74% of 2,400 active;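 active = inhibition above the primary screen limit, the mean inhibition of all tested compounds plus 3 SD, cut at about 25% in these data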
RNase T1 inh = RNase T1 inhibition in TPT1 counter-screen. shares compounds with TPT1 inh. RNase T1 cleavage, fluorescence polarization, 1536-well. inhibition, % at 5 µM. 83% of 2,400 active;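 active = inhibition above the solvent-only control well mean plus 3 SD, limit set per screening run, cut at about 23% in these data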;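 note: inhibitors block cleavage so intact labeled substrate keeps polarization high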
Hits are given with their value; n = inactive; x = not tested or not shown.

SMILES	Rtt109 HAT inh	HNF4A DNA FP	CSN inh	TPT1 inh	caTPT1 confirm	RNase T1 inh
COC(=O)c1[nH]nc2c1C(=O)N(Cc1ccccc1)C2=O	n	n	n	n	x	x
COc1ccc(OC)c(/C=C2\SC(=S)N(Cc3cccnc3)C2=O)c1	n	n	n	65	68	77
COc1ccc(/C=C2\Oc3cc(OC(=O)N4CCOCC4)ccc3C2=O)c(OC)c1	n	99.4	44.0	111.2	44.1	64.7
CCCN1C(=O)/C(=C/c2ccc(C)o2)SC1=Nc1ccc(OC)cc1	n	n	n	n	x	x
O=C1NC(=Nc2ccccc2)S/C1=C\c1cccn1-c1ccccc1	n	n	n	n	x	x
COc1ccc(N=C2S/C(=C\c3ccc(N4CCOCC4)o3)C(=O)N2CCc2c[nH]c3ccccc23)cc1	n	n	n	131	141	136
CCCN=C1N/C(=C\c2ccco2)C(=O)N1c1ccccc1	n	n	n	n	x	x
CCN1CCc2c(sc(NC(=S)NC(=O)c3ccc(Cl)cc3)c2C(N)=O)C1	n	n	n	27	30	36
NC(=O)c1ccc(NC(=O)COC(=O)/C=C/c2cn(-c3ccccc3)nc2-c2cccnc2)cc1	n	n	n	47	52	66
O=C1NC(=S)N(C(=O)c2ccc(F)cc2)/C1=C/c1cccnc1	x	n	n	n	x	x
CCn1c(=O)c(=O)[nH]c2cc(C(=O)NCc3ccc(F)cc3)ccc21	n	n	n	n	x	x
O=C(NCCc1c[nH]c2ccccc12)C(=O)NCC(c1ccco1)N1CCN(c2ccccc2F)CC1 (centres undefined)	n	n	n	51	n	n
CCN(CC)c1ccc(/C=N/N=C(N)N)c(O)c1	n	n	n	49	93	103
CCN(CC)c1ccc(/C=C/C(=O)c2ccc(Br)cc2)cc1	n	n	n	97	94	96
CCOC(=O)C1(C)CCCN(C(=O)c2c(-c3ccccc3)noc2C)C1 (centres undefined)	x	n	n	x	x	x
CC1CC(=O)Nc2ccccc2N1S(=O)(=O)c1ccc(Cl)cc1 (centres undefined)	n	n	n	74	n	n
CN(C)C(CNC(=O)c1c(F)cccc1Cl)c1ccco1 (centres undefined)	n	n	n	n	x	x
O=[N+]([O-])c1ccc(N/N=C/c2cn(-c3ccccc3)nc2-c2ccccc2)cc1	n	n	n	118.2	103.3	111.0
CC1=Nc2ccc3ccccc3c2C1(C)C	n	n	35.5	84.7	44.2	55.4
CN(CC(=O)Nc1ccc(Cl)cc1)C(=O)C1CCCC1	n	n	n	x	x	x
O=C(O)CCn1cc(/C=C2\SC(=S)NC2=O)c(-c2ccccc2)n1	n	n	n	54.2	n	n
CC(C(=O)c1ccc(Br)cc1)[n+]1cccc2ccccc21 (centres undefined)	n	n	n	37	n	26
Cc1cccc(N2CCN(C(=O)c3ccc4c(c3)NC(=O)C(CSCc3cccc(F)c3)N4)CC2)c1C (centres undefined)	x	x	x	134	131	125
O=C(COC(=O)c1ccc(F)cc1F)Nc1cc(S(=O)(=O)N2CCOCC2)ccc1Cl	n	n	n	x	x	x
CN1CCC/C1=C/C=C1\SC(=S)NC1=O	n	n	n	146	154	140
SMILES	Rtt109 HAT inh	HNF4A DNA FP	CSN inh	TPT1 inh	caTPT1 confirm	RNase T1 inh
Nc1ccc(Nc2ccccc2N)cc1	n	n	n	25	26	36
COc1ccc(C)c2sc(=NC(=O)c3ccccc3)n(C)c12	n	n	n	n	x	x
CSc1nc(-c2ccc(Cl)cc2)c(C#N)c(=O)n1C	n	n	n	n	x	x
CCOc1cc(/C=N/NC(=O)C(N)=O)cc(Br)c1O	x	n	n	n	x	x
O=[N+]([O-])c1ccc(N/N=C/c2ccc[nH]2)cc1	n	n	n	64.4	64.8	75.5
CN(C)CCN1C(=O)C(O)=C(C(=O)c2cc3ccccc3o2)C1c1ccc(N(C)C)cc1 (centres undefined)	n	n	n	32	n	35
CC(=O)c1ccc(Nc2ccc([N+](=O)[O-])c3nonc23)cc1	n	n	n	30	37	52
Cc1cn([C@H]2C[C@H](O)[C@@H](CNCc3ccc(Oc4cc(-n5cccn5)ncn4)cc3)O2)c(=O)[nH]c1=O	x	n	n	x	x	x
